Published values of several laboratories.
Lines come from different studies, so protocols differ. Converted amounts (≈) assume the structure as drawn.
Organism: Mycobacterium tuberculosis variant bovis BCG
Read-out: microbial growth

Structure (SMILES) | strain | time | measurement | value
Clc1cccc(COc2ccccc2CNCc2ccncc2)c1 | ATCC35734 BCG | – | MIC | > 62.5 µM
Nc1nccnc1C(=O)O | ATCC35734 BCG | 5 days | IC50 | 800 µM
C=CC(c1ccc(-c2ccc(O)c(Cl)c2)cc1)n1ccnc1 (stereo not drawn) | BCG | – | MIC50 | 49.9 µM (≈ 15.5 µg/mL)
Fc1ccc(COc2ccc(CNCc3ccccc3)cc2)cc1 | ATCC35734 BCG | – | MIC | > 62.5 µM
COc1ccc(C=CC(=O)c2ccc(Cl)cc2)cc1OC | BCG | 7 days | MIC | 200 mg/L
C=CC(c1ccc(-c2ccc(C#N)cc2)cc1)n1ccnc1 (stereo not drawn) | BCG | – | MIC50 | 9.2 µM (≈ 2.63 µg/mL)
c1ccc(COc2ccccc2CNCc2ccncc2)cc1 | ATCC35734 BCG | – | MIC | > 62.5 µM
COc1ccc(C=CC(=O)c2ccc(F)cc2)cc1OC | BCG | 7 days | MIC | 25 mg/L
C=CC(c1ccc(-c2ccc(OC)c(OC)c2)cc1)n1ccnc1 (stereo not drawn) | BCG | – | MIC50 | > 100 µM
CCCCCCn1c2c([n+](C3CCC4(CCCCC4)CC3)c1C)C(=O)c1ccccc1C2=O | BCG | 5 days | MIC50 | 0.08 µM
Fc1ccc(COc2cccc(CNCc3cccnc3)c2)cc1 | ATCC35734 BCG | – | MIC | > 62.5 µM
COc1ccc(C=CC(=O)c2ccc(Br)cc2)cc1OC | BCG | 7 days | MIC | 12.5 mg/L
C=CC(c1ccc(-c2ccc(OC)c(C)c2)cc1)n1ccnc1 (stereo not drawn) | BCG | – | MIC50 | 17.3 µM (≈ 5.27 µg/mL)
COc1ccc(C=CC(=O)c2ccc([N+](=O)[O-])cc2)cc1OC | BCG | 7 days | MIC | 200 mg/L
CCCNc1cnc(C(=O)O)cn1 | ATCC35734 BCG | 5 days | IC50 | 700 µM
